ChEMBL document CHEMBL5058577, “EUbOPEN Chemogenomics Library 2 (Multiplex)” (2022)

Test system: U2OS
Test: Multiplex assay against U2OS
Format: toxicity, cell-based
Conditions: human
Summary of the method: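 Hoechst33342, BioTracker Green Microtubule Cytoskeleton Dye, MitoTracker Red and Annexin V Alexa Fluor 680 were added to live cells at seeding, and imaging on a CQ1 microscope at 37°C and 5% CO2 followed compound addition. Gating by CellPathfinder machine learning separated cells into Hoechst high-intensity objects or normal cells, then normal cells into healthy, pyknosed or fragmented nuclei, then pyknosed cells into mitotic or apoptotic. Per cents of healthy-nucleus cells are reported for the tubulin, mitochondrial-mass and membrane-permeability phenotypes.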

[1] = 12 h, 1 µM, compound concentration 1 uM, replicate 1
[2] = 12 h, 1 µM, compound concentration 1 uM, replicate 2
[3] = 12 h, 10 µM, compound concentration 10 uM, replicate 1
[4] = 12 h, 10 µM, compound concentration 10 uM, replicate 2
[5] = 24 h, 1 µM, compound concentration 1 uM, replicate 1
[6] = 24 h, 1 µM, compound concentration 1 uM, replicate 2
[7] = 24 h, 10 µM, compound concentration 10 uM, replicate 1
[8] = 24 h, 10 µM, compound concentration 10 uM, replicate 2
[9] = 48 h, 1 µM, compound concentration 1 uM, replicate 1
[10] = 48 h, 1 µM, compound concentration 1 uM, replicate 2
[11] = 48 h, 10 µM, compound concentration 10 uM, replicate 1
[12] = 48 h, 10 µM, compound concentration 10 uM, replicate 2

SMILES: CCn1c(-c2nc3cc(C(=O)N4CCCC(N)C4)ccc3n2C)cc2ccccc21.Cl (stereo unspecified)
- Population Apoptotic (%) [1]: 61%
- Population Fragmented Nuclei (%) [1]: 22%
- Population Healthy Nuclei (%) [1]: 67%
- Population Hoechst High Intensity Objects (%) [1]: 0%
- Population Membrane Permeable-Phenotype (%) [1]: 4%
- Population Mitochondria Different-Phenotype (%) [1]: 3%
- Population Mitotic Cells (%) [1]: 38%
- Population Normal (%) [1]: 99%
- Population Pyknosed Nuclei (%) [1]: 9%
- Population Tubulin-Different-Phenotype (%) [1]: 2%
- Total Cell Count [1]: 213
- Population Apoptotic (%) [2]: 100%
- Population Fragmented Nuclei (%) [2]: 18%
- Population Healthy Nuclei (%) [2]: 77%
- Population Hoechst High Intensity Objects (%) [2]: 5%
- Population Membrane Permeable-Phenotype (%) [2]: 15%
- Population Mitochondria Different-Phenotype (%) [2]: 18%
- Population Mitotic Cells (%) [2]: 0%
- Population Normal (%) [2]: 94%
- Population Pyknosed Nuclei (%) [2]: 3%
- Population Tubulin-Different-Phenotype (%) [2]: 13%
- Total Cell Count [2]: 90
- Population Apoptotic (%) [3]: 48%
- Population Fragmented Nuclei (%) [3]: 24%
- Population Healthy Nuclei (%) [3]: 56%
- Population Hoechst High Intensity Objects (%) [3]: 2%
- Population Membrane Permeable-Phenotype (%) [3]: 34%
- Population Mitochondria Different-Phenotype (%) [3]: 29%
- Population Mitotic Cells (%) [3]: 51%
- Population Normal (%) [3]: 97%
- Population Pyknosed Nuclei (%) [3]: 19%
- Population Tubulin-Different-Phenotype (%) [3]: 27%
- Total Cell Count [3]: 277
- Population Apoptotic (%) [4]: 54%
- Population Fragmented Nuclei (%) [4]: 21%
- Population Healthy Nuclei (%) [4]: 60%
- Population Hoechst High Intensity Objects (%) [4]: 1%
- Population Membrane Permeable-Phenotype (%) [4]: 25%
- Population Mitochondria Different-Phenotype (%) [4]: 55%
- Population Mitotic Cells (%) [4]: 45%
- Population Normal (%) [4]: 98%
- Population Pyknosed Nuclei (%) [4]: 18%
- Population Tubulin-Different-Phenotype (%) [4]: 48%
- Total Cell Count [4]: 135
- Population Apoptotic (%) [5]: 82%
- Population Fragmented Nuclei (%) [5]: 22%
- Population Healthy Nuclei (%) [5]: 68%
- Population Hoechst High Intensity Objects (%) [5]: 1%
- Population Membrane Permeable-Phenotype (%) [5]: 6%
- Population Mitochondria Different-Phenotype (%) [5]: 3%
- Population Mitotic Cells (%) [5]: 17%
- Population Normal (%) [5]: 98%
- Population Pyknosed Nuclei (%) [5]: 9%
- Population Tubulin-Different-Phenotype (%) [5]: 3%
- Total Cell Count [5]: 249
- Population Apoptotic (%) [6]: 66%
- Population Fragmented Nuclei (%) [6]: 25%
- Population Hoechst High Intensity Objects (%) [6]: 3%
- Population Membrane Permeable-Phenotype (%) [6]: 14%
- Population Mitochondria Different-Phenotype (%) [6]: 13%
- Population Mitotic Cells (%) [6]: 33%
- Population Normal (%) [6]: 96%
- Population Pyknosed Nuclei (%) [6]: 5%
- Population Tubulin-Different-Phenotype (%) [6]: 13%
- Total Cell Count [6]: 112
- Population Apoptotic (%) [7]: 62%
- Population Fragmented Nuclei (%) [7]: 27%
- Population Healthy Nuclei (%) [7]: 54%
- Population Hoechst High Intensity Objects (%) [7]: 2%
- Population Membrane Permeable-Phenotype (%) [7]: 16%
- Population Mitochondria Different-Phenotype (%) [7]: 34%
- Population Mitotic Cells (%) [7]: 38%
- Population Normal (%) [7]: 97%
- Population Pyknosed Nuclei (%) [7]: 17%
- Population Tubulin-Different-Phenotype (%) [7]: 11%
- Total Cell Count [7]: 288
- Population Apoptotic (%) [8]: 73%
- Population Fragmented Nuclei (%) [8]: 19%
- Population Healthy Nuclei (%) [8]: 64%
- Population Hoechst High Intensity Objects (%) [8]: 3%
- Population Membrane Permeable-Phenotype (%) [8]: 20%
- Population Mitochondria Different-Phenotype (%) [8]: 53%
- Population Mitotic Cells (%) [8]: 26%
- Population Normal (%) [8]: 96%
- Population Pyknosed Nuclei (%) [8]: 16%
- Population Tubulin-Different-Phenotype (%) [8]: 26%
- Total Cell Count [8]: 146
- Population Apoptotic (%) [9]: 75%
- Population Fragmented Nuclei (%) [9]: 16%
- Population Healthy Nuclei (%) [9]: 76%
- Population Hoechst High Intensity Objects (%) [9]: 2%
- Population Membrane Permeable-Phenotype (%) [9]: 8%
- Population Mitochondria Different-Phenotype (%) [9]: 3%
- Population Mitotic Cells (%) [9]: 25%
- Population Normal (%) [9]: 97%
- Population Pyknosed Nuclei (%) [9]: 6%
- Population Tubulin-Different-Phenotype (%) [9]: 5%
- Total Cell Count [9]: 354
- Population Apoptotic (%) [10]: 70%
- Population Fragmented Nuclei (%) [10]: 22%
- Population Healthy Nuclei (%) [10]: 70%
- Population Hoechst High Intensity Objects (%) [10]: 4%
- Population Membrane Permeable-Phenotype (%) [10]: 10%
- Population Mitochondria Different-Phenotype (%) [10]: 9%
- Population Mitotic Cells (%) [10]: 30%
- Population Normal (%) [10]: 95%
- Population Pyknosed Nuclei (%) [10]: 7%
- Population Tubulin-Different-Phenotype (%) [10]: 8%
- Total Cell Count [10]: 145
- Population Apoptotic (%) [11]: 78%
- Population Fragmented Nuclei (%) [11]: 26%
- Population Healthy Nuclei (%) [11]: 53%
- Population Hoechst High Intensity Objects (%) [11]: 5%
- Population Membrane Permeable-Phenotype (%) [11]: 23%
- Population Mitochondria Different-Phenotype (%) [11]: 22%
- Population Mitotic Cells (%) [11]: 21%
- Population Normal (%) [11]: 94%
- Population Pyknosed Nuclei (%) [11]: 19%
- Population Tubulin-Different-Phenotype (%) [11]: 11%
- Total Cell Count [11]: 353
- Population Apoptotic (%) [12]: 77%
- Population Fragmented Nuclei (%) [12]: 18%
- Population Healthy Nuclei (%) [12]: 64%
- Population Hoechst High Intensity Objects (%) [12]: 6%
- Population Membrane Permeable-Phenotype (%) [12]: 24%
- Population Mitochondria Different-Phenotype (%) [12]: 39%
- Population Mitotic Cells (%) [12]: 22%
- Population Normal (%) [12]: 93%
- Population Pyknosed Nuclei (%) [12]: 16%
- Population Tubulin-Different-Phenotype (%) [12]: 19%
- Total Cell Count [12]: 173
